ChEMBL document CHEMBL4316612, “Synthesis of novel dihydrotriazine derivatives bearing 1,3-diaryl pyrazole moieties as potential antibacterial agents” (Bioorg Med Chem Lett, 2019)
Values after ≈ are worked out from the molar mass of the structure shown.

Legend:
Staphylococcus aureus [1] = test: Antibacterial activity against Staphylococcus aureus by serial dilution method; format: functional
Procedure, shortened: (§1)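 Two-fold serial broth dilution in Mueller-Hinton broth, final 64-0.25 µg/mL; compounds in DMSO (final ≤0.05%). Mid-log cultures diluted 1000-fold, inoculum 10^5 CFU/mL; oxacillin and norfloxacin as positive controls. After 24 h at 37 °C, growth read at 650 nm on a microtiter ELISA reader; MIC = lowest level giving complete growth inhibition. Run three times.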

Staphylococcus aureus [2] = test: Antibacterial activity against Staphylococcus aureus RN4220 after 24 hrs by microtiter ELISA; format: functional; settings: RN4220, 24 h
Procedure, shortened: (§2)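 Broth microdilution MIC. Bacteria grown to mid-log phase in Mueller-Hinton broth, diluted 1000-fold, and inoculated at 10^5 CFU/mL. Compounds in DMSO (final ≤0.05%) were given as two-fold serial dilutions, final 64-0.25 µg/mL. Plates were incubated 24 h at 37 °C and growth read at 650 nm. MIC is the lowest concentration giving complete growth inhibition. Three independent experiments; oxacillin and norfloxacin served as positive controls.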

Streptococcus mutans = test: Antibacterial activity against Streptococcus mutans 3289 after 24 hrs by microtiter ELISA; format: functional; settings: Streptococcus mutans, 3289, 24 h; procedure, shortened: as §1
Escherichia coli = test: Antibacterial activity against Escherichia coli KCTC 1924 after 24 hrs by microtiter ELISA; format: functional; settings: KCTC 1924, 24 h; procedure, shortened: as §1
Candida albicans = test: Antifungal activity against Candida albicans 7535 after 24 hrs by microtiter ELISA; format: functional; settings: Candida albicans, 7535, 24 h; procedure, shortened: as §1
Staphylococcus aureus [3] = test: Antibacterial activity against methicillin-resistant Staphylococcus aureus CCARM 3167 after 24 hrs by microtiter ELISA; format: functional; settings: CCARM 3167, 24 h; procedure, shortened: as §2
Staphylococcus aureus [4] = test: Antibacterial activity against methicillin-resistant Staphylococcus aureus CCARM 3506 after 24 hrs by microtiter ELISA; format: functional; settings: CCARM 3506, 24 h; procedure, shortened: as §2
Staphylococcus aureus [5] = test: Antibacterial activity against quinolone-resistant Staphylococcus aureus CCARM 3505 after 24 hrs by microtiter ELISA; format: functional; settings: CCARM 3505, 24 h; procedure, shortened: as §2
Staphylococcus aureus [6] = test: Antibacterial activity against quinolone-resistant Staphylococcus aureus CCARM 3519 after 24 hrs by microtiter ELISA; format: functional; settings: CCARM 3519, 24 h; procedure, shortened: as §2
L02 = test: Cytotoxicity against human L02 cells assessed as inhibition of cell growth measured after 24 hrs by MTT assay; format: cell-based; settings: L02, 24 h
Procedure, shortened: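 L02 normal human liver cells seeded at 1.8 × 10^4 cells/well in DMEM with 10% FBS and antimycotic. Exposed 24 h at 37 °C, 5% CO2 to 200-1.625 µM, compounds in 10% DMSO. MTT (2.5 mg/mL) added for 4 h, formazan dissolved in DMSO, OD at 570 nm. Untreated cells as negative control; IC50 = 50% growth inhibition; triplicate.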

Staphylococcus aureus [7] = test: Antibacterial activity against Staphylococcus aureus RN4220 by serial dilution method; format: functional; procedure, shortened: as §2
Staphylococcus aureus [8] = test: Antibacterial activity against quinolone-resistant Staphylococcus aureus CCARM 3505 by serial dilution method; format: functional; procedure, shortened: as §2
[9] = molecular target: Dihydrofolate reductase (Homo sapiens) (UniProt P00374); test: Inhibition of human DHFR at 10 umol/L measured after 1.5 hrs by ELISA relative to control
Sequence of Dihydrofolate reductase (Homo sapiens) (P00374 whole entry, looked up): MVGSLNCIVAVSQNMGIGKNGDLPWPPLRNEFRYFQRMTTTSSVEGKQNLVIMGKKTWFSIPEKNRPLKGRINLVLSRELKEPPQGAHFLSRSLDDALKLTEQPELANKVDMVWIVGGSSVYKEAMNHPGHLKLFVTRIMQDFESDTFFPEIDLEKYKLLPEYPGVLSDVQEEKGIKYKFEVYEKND

Question: For O=C(O)CN1C(=O)/C(=C/c2cn(-c3ccc([N+](=O)[O-])cc3[N+](=O)[O-])nc2-c2ccc(Cl)cc2Cl)SC1=S, which MIC (Staphylococcus aureus [1]) is on record?
Answer: 16 µg/mL (≈ 27.6 µM)

Question: Which MIC (Staphylococcus aureus [2]) does the source give for CN(C)C1=NC(c2cn(-c3ccc([N+](=O)[O-])cc3[N+](=O)[O-])nc2-c2ccc(Cl)cc2Cl)N=C(N)N1 (stereo unspecified) here?
Answer: 8 µg/mL (≈ 15.4 µM)

Question: What about the MIC (Streptococcus mutans) of the same compound?
Answer: 8 µg/mL (≈ 15.4 µM)

Question: What about the MIC (Escherichia coli) of the same compound?
Answer: 8 µg/mL (≈ 15.4 µM)

Question: And the MIC (Candida albicans)?
Answer: 8 µg/mL (≈ 15.4 µM)

Question: And the MIC (Staphylococcus aureus [3])?
Answer: 4 µg/mL (≈ 7.72 µM)

Question: And the MIC (Staphylococcus aureus [4])?
Answer: 4 µg/mL (≈ 7.72 µM)

Question: And the MIC (Staphylococcus aureus [5])?
Answer: 8 µg/mL (≈ 15.4 µM)

Question: What about the MIC (Staphylococcus aureus [6]) of the same compound?
Answer: 16 µg/mL (≈ 30.9 µM)

Question: And the IC50 (L02)?
Answer: > 100 µM

Question: What does the source list for NC1=NC(c2ccc3cc(OCc4ccc(Cl)cc4Cl)ccc3c2)N=C(N2CCOCC2)N1 (stereo unspecified)?
Answer: MIC (Staphylococcus aureus [7]): 1 µg/mL (≈ 2.06 µM); MIC (Staphylococcus aureus [8]): 1 µg/mL (≈ 2.06 µM)

Question: With NC1=NC(c2cn(-c3ccc([N+](=O)[O-])cc3)nc2-c2ccc(Cl)cc2Cl)N=C(N2CCOCC2)N1 (stereo unspecified) as the compound, how does the MIC (Staphylococcus aureus [2]) read?
Answer: 2 µg/mL (≈ 3.88 µM)

Question: What about the MIC (Streptococcus mutans) of the same compound?
Answer: 8 µg/mL (≈ 15.5 µM)

Question: And the MIC (Escherichia coli)?
Answer: 4 µg/mL (≈ 7.76 µM)

Question: What about the MIC (Candida albicans) of the same compound?
Answer: 4 µg/mL (≈ 7.76 µM)

Question: What about the MIC (Staphylococcus aureus [3]) of the same compound?
Answer: 2 µg/mL (≈ 3.88 µM)

Question: What about the MIC (Staphylococcus aureus [4]) of the same compound?
Answer: 2 µg/mL (≈ 3.88 µM)

Question: And the MIC (Staphylococcus aureus [5])?
Answer: 4 µg/mL (≈ 7.76 µM)

Question: And the MIC (Staphylococcus aureus [6])?
Answer: 4 µg/mL (≈ 7.76 µM)

Question: What about the IC50 (L02) of the same compound?
Answer: > 100 µM

Question: How did the MIC (Staphylococcus aureus [2]) turn out when NC1=NC(c2cn(-c3ccc([N+](=O)[O-])cc3)nc2-c2ccc(Cl)cc2Cl)N=C(NCCc2ccccc2)N1 (stereo unspecified) was run?
Answer: 1 µg/mL (≈ 1.82 µM)

Question: What about the MIC (Streptococcus mutans) of the same compound?
Answer: 1 µg/mL (≈ 1.82 µM)

Question: What about the MIC (Escherichia coli) of the same compound?
Answer: 1 µg/mL (≈ 1.82 µM)

Question: What about the MIC (Candida albicans) of the same compound?
Answer: 1 µg/mL (≈ 1.82 µM)

Question: What about the MIC (Staphylococcus aureus [3]) of the same compound?
Answer: 1 µg/mL (≈ 1.82 µM)

Question: And the MIC (Staphylococcus aureus [4])?
Answer: 1 µg/mL (≈ 1.82 µM)

Question: And the MIC (Staphylococcus aureus [5])?
Answer: 1 µg/mL (≈ 1.82 µM)

Question: And the MIC (Staphylococcus aureus [6])?
Answer: 1 µg/mL (≈ 1.82 µM)

Question: What about the IC50 (L02) of the same compound?
Answer: 50.5 µM

Question: What about the inhibition [9] of the same compound?
Answer: 92%
